Laboratory results: ChEMBL document CHEMBL3870308, “Repurposing of a drug scaffold: Identification of novel sila analogues of rimonabant as potent antitubercular agents” (Eur J Med Chem, 2016)
≈ marks a conversion by molar mass, not a printed value.

Columns and labels:
[1] = Selectivity index, ratio of IC50 for human A549 cells to MIC for Mycobacterium tuberculosis H37Rv; format: toxicity, cell-based; details: read-out: Ratio IC50
[2] = tested on: Mycobacterium tuberculosis; assay: Antitubercular activity against Mycobacterium tuberculosis H37Rv assessed as growth inhibition by Alamar-Blue assay; format: functional
[3] = Cytotoxicity against mouse RAW cells assessed as reduction in cell viability at =>3 uM measured after 48 hrs by MTT assay; format: toxicity; details: read-out: INH
[4] = Protein binding human plasma at 150 uM measured after 30 mins by equilibrium dialysis method; format: ADME, cell-free; details: read-out: PPB (converted)
Procedure, shortened: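 Plasma spiked with 5 µL of 150 µM compound per 745 µL. Sampled at 0 h, then incubated 30 min at 37 °C. Rapid equilibrium dialysis of plasma against KH2PO4 buffer pH 7.4 for 4 h at 37 °C with shaking. Both chambers matrix-matched and precipitated with methanol containing tolbutamide internal standard. Analysed by LC-MS/MS.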

[5] = Selectivity index, ratio of IC50 for human HepG2 cells to MIC for Mycobacterium tuberculosis H37Rv; format: toxicity, cell-based; details: read-out: Ratio IC50
[6] = Cytotoxicity against human A549 cells measured after 48 hrs by MTT assay; format: toxicity, cell-based
Procedure, shortened: (§1)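 Cells from ATCC grown in DMEM with 10% FBS at 37 °C in 5% CO2, harvested by trypsinization and seeded at 7500 cells per well. After 18 h, compound added at final 0.1, 1, 10 and 100 µM in triplicate. Plates incubated 48 h, then MTT for 60 min at 37 °C. Formazan dissolved in DMSO and read at 560 nm. Percent growth taken relative to control wells, with dose-response curves. Repeated three times, mean ± SD.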

[7] = Cytotoxicity against human THP1 cells assessed as reduction in cell viability at =>3 uM measured after 48 hrs by MTT assay; format: toxicity, cell-based, THP-1; details: read-out: INH
[8] = tested on: Mycobacterium tuberculosis; assay: Antimycobacterial activity against Mycobacterium tuberculosis by broth microdilution assay; format: functional
[9] = Cytotoxicity against human HepG2 cells measured after 48 hrs by MTT assay; format: toxicity, cell-based; procedure, shortened: as §1
[10] = Metabolic stability in human plasma at 50 uM measured after 60 mins by LC-MS/MS analysis; format: ADME, cell-free; details: read-out: Stability
Procedure, shortened: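 Working solution at 50 µM in acetonitrile:water (1:1), from a 10 mM DMSO stock. 2 µL added to 98 µL of plasma and incubated 60 min at 37 °C. Quenched with methanol containing internal standard, centrifuged, and supernatant analysed by LC-MS/MS.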

[11] = Solubility of the compound at pH 4.5 by HPLC method; format: physicochemical; details: buffer
Procedure, shortened: (§2)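 Compound diluted to a 5 mM DMSO working solution from a 10 mM stock. 5 µL added to 495 µL of buffer at the stated pH. Vortexed 5 min and centrifuged. Supernatant quantified by HPLC.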

[12] = Solubility of the compound at pH 7.4 by HPLC method; format: physicochemical; details: buffer; procedure, shortened: as §2
[13] = Solubility of the compound at pH 10.2 by HPLC method; format: physicochemical; details: buffer; procedure, shortened: as §2
[14] = Solubility of the compound at pH 1.2 by HPLC method; format: physicochemical; details: buffer; procedure, shortened: as §2
[15] = Metabolic stability in mouse liver microsomes at 1 or 50 uM measured after 30 to 60 mins in presence of cofactor by LC-MS/MS analysis; format: ADME
Procedure, shortened: (§3)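 Stock 10 mM in DMSO, diluted to a 50 µM working solution in acetonitrile:water (1:1). 2 µL of this added to 98 µL of buffer, microsomes and cofactor. Incubated at 37 °C for 15, 30, 45 and 60 min. Stopped with methanol containing internal standard, vortexed and centrifuged. Supernatant analysed by LC-MS/MS.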

[16] = Solubility of the compound at pH 2.2 by HPLC method; format: physicochemical; details: buffer; procedure, shortened: as §2
[17] = Metabolic stability in human liver microsomes at 1 or 50 uM measured after 30 to 60 mins in presence of cofactor by LC-MS/MS analysis; format: ADME; procedure, shortened: as §3

Compound | selectivity ratio [1] | MIC [2] [µg/mL] | fraction unbound at 0.5 h, 150 µM [4] | selectivity ratio [5] | IC50 at 48 h [6] [µM] | IC50 at 48 h [9] [µM] | remaining at 1 h, 50 µM [10] [%] | other results
Cc1c(CN2CCN(C)CC2)cc(-c2ccc(Cl)cc2)n1-c1ccc(Cl)cc1 | 57.2 | 0.7 (≈ 1.69 µM) | 0.0077 | 44.4 | 91.5 | 71 | 100 | cytotoxicity at 48 h [3]: 40 to 60%; cytotoxicity at 48 h [7]: 40 to 60%; MIC [8]: 0.7 to 1.5 µg/mL (≈ 1.69 to 3.62 µM)
C[Si]1(C)CCN(NCc2cc(-c3ccc(Cl)cc3)n(-c3ccc(Cl)cc3)n2)CC1 | 84.2 | 0.39 (≈ 0.875 µM) | 0.0069 | 99.8 | 73.2 | 86.8 | 100 | solubility [11]: 44.3 µM (≈ 19.7 µg/mL); cytotoxicity at 48 h [3]: 40 to 60%; solubility [12]: 39.8 µM (≈ 17.7 µg/mL); solubility [13]: 38 µM (≈ 16.9 µg/mL); cytotoxicity at 48 h [7]: 40 to 60%; solubility [14]: 43.1 µM (≈ 19.2 µg/mL); Stability [15]: 100%; solubility [16]: 43.2 µM (≈ 19.2 µg/mL); Stability [17]: 93.1%
CN(C)CCCNC(=O)c1cc(-c2ccc(Cl)cc2)n(-c2ccc(Cl)cc2)n1 |  | 25 (≈ 59.9 µM) |  |  |  |  |  | 
Cc1c(CN2CCN(C)CC2)nn(-c2ccc(Cl)cc2Cl)c1-c1ccc(Cl)cc1 | 2.9 | 12.5 (≈ 27.8 µM) |  | 3.1 | 80.3 | 85 |  | 
Cc1c(CN2CC[Si](C)(C)CC2)nn(-c2ccc(Cl)cc2Cl)c1-c1ccc(Cl)cc1 | 31.9 | 1.17 (≈ 2.44 µM) | 0.0005 | 30.5 | 54.2 | 51.9 | 99.2 | solubility [11]: 34.2 µM (≈ 16.4 µg/mL); cytotoxicity at 48 h [3]: 40 to 60%; solubility [12]: 1.05 µM (≈ 0.503 µg/mL); solubility [13]: 10.9 µM (≈ 5.24 µg/mL); cytotoxicity at 48 h [7]: 40 to 60%; solubility [14]: 41 µM (≈ 19.6 µg/mL); Stability [15]: 9.2%; solubility [16]: 40.6 µM (≈ 19.4 µg/mL); Stability [17]: 18.5%
Cc1c(C(=O)N2CCNCC2)nn(-c2ccc(Cl)cc2Cl)c1-c1ccc(Cl)cc1 |  | 25 (≈ 55.6 µM) |  |  |  |  |  | 
C[Si]1(C)CCN(Cc2nn(-c3ccc(Cl)cc3Cl)c(-c3ccc(Cl)cc3)c2CO)CC1 | 4.92 | 6.25 (≈ 12.6 µM) | 0.0004 | 2.41 | 61.9 | 30.4 | 88.1 | solubility [11]: 41.6 µM (≈ 20.6 µg/mL); solubility [12]: 5.31 µM (≈ 2.63 µg/mL); solubility [13]: 2.39 µM (≈ 1.18 µg/mL); solubility [14]: 44 µM (≈ 21.8 µg/mL); Stability [15]: 3.7%; solubility [16]: 42.5 µM (≈ 21 µg/mL); Stability [17]: 2.1%
Cc1c(C(=O)NCCCN(C)C)nn(-c2ccc(Cl)cc2Cl)c1-c1ccc(Cl)cc1 |  | 25 (≈ 53.7 µM) |  |  |  |  |  | 
Clc1ccc(-c2cc(CN3CCCCC3)nn2-c2ccc(Cl)cc2)cc1 |  | 1.56 (≈ 4.04 µM) | 0.0011 |  |  |  | 91.7 | solubility [11]: 43.6 µM (≈ 16.8 µg/mL); solubility [12]: 11.4 µM (≈ 4.4 µg/mL); solubility [13]: 1.49 µM (≈ 0.576 µg/mL); solubility [14]: 45 µM (≈ 17.4 µg/mL); Stability [15]: 26%; solubility [16]: 44.6 µM (≈ 17.2 µg/mL); Stability [17]: 60.1%
O=C1CCN(Cc2cc(-c3ccc(Cl)cc3)n(-c3ccc(Cl)cc3)n2)CC1 |  | 25 (≈ 62.5 µM) |  |  |  |  |  | 
Cc1c(CNCc2ccccc2)nn(-c2ccc(Cl)cc2Cl)c1-c1ccc(Cl)cc1 | 4.1 | 6.25 (≈ 13.7 µM) |  | 4.2 | 55.8 | 57.4 |  | 
O=C(c1cc(-c2ccc(Cl)cc2)n(-c2ccc(Cl)cc2)n1)N1CCNCC1 |  | 25 (≈ 62.3 µM) |  |  |  |  |  | 
Cc1c(C(=O)NN2CCN(C)CC2)nn(-c2ccc(Cl)cc2Cl)c1-c1ccc(Cl)cc1 |  | 25 (≈ 52.2 µM) |  |  |  |  |  | 
Cc1c(CN(C)C)nn(-c2ccc(Cl)cc2Cl)c1-c1ccc(Cl)cc1 | 3.62 | 6.25 (≈ 15.8 µM) |  | 2.3 | 57.2 | 36.3 |  | 
C[Si]1(C)CCN(Cc2cc(-c3ccc(Cl)cc3)n(-c3ccc(Cl)cc3)n2)CC1 | 841 | 0.031 (≈ 0.072 µM) | 0.0007 | 306 | 58.9 | 21.4 | 100 | solubility [11]: 41.9 µM (≈ 18 µg/mL); cytotoxicity at 48 h [3]: 40 to 60%; solubility [12]: 3.72 µM (≈ 1.6 µg/mL); solubility [13]: 1.99 µM (≈ 0.857 µg/mL); cytotoxicity at 48 h [7]: 40 to 60%; solubility [14]: 43 µM (≈ 18.5 µg/mL); Stability [15]: 6.3%; solubility [16]: 42.3 µM (≈ 18.2 µg/mL); Stability [17]: 20.3%
CN(C)C(=O)c1cc(-c2ccc(Cl)cc2)n(-c2ccc(Cl)cc2)n1 |  | 25 (≈ 69.4 µM) |  |  |  |  |  | 
CN1CCN(Cc2cc(-c3ccc(Cl)cc3)n(-c3ccc(Cl)cc3)n2)CC1 |  | 25 (≈ 62.3 µM) |  |  |  |  |  | 
C[Si]1(C)CCN(C(=O)c2cc(-c3ccc(Cl)cc3)n(-c3ccc(Cl)cc3)n2)CC1 | 4.85 | 6.25 (≈ 14.1 µM) | 0.0001 | 4.18 | 68.3 | 59 | 89.7 | solubility [11]: 0.13 µM (≈ 0.0578 µg/mL); solubility [12]: 0.05 µM (≈ 0.0222 µg/mL); solubility [13]: 1.28 µM (≈ 0.569 µg/mL); solubility [14]: 0.16 µM (≈ 0.0711 µg/mL); Stability [15]: 3.9%; solubility [16]: 0.18 µM (≈ 0.08 µg/mL); Stability [17]: 2.1%
Cc1c(CN2CCNCC2)nn(-c2ccc(Cl)cc2Cl)c1-c1ccc(Cl)cc1 |  | 25 (≈ 57.4 µM) |  |  |  |  |  | 
Cc1c(CN2CCCCC2)nn(-c2ccc(Cl)cc2Cl)c1-c1ccc(Cl)cc1 | 3.1 | 12.5 (≈ 28.7 µM) |  | > 3.5 | 88.8 | > 100 |  | 
COc1cccc2c1C(=O)c1c(O)c3c(c(O)c1C2=O)C[C@@](O)(C(=O)CO)C[C@@H]3O[C@H]1C[C@H](N)[C@H](O)[C@H](C)O1 [DOXORUBICIN] |  |  |  |  | 5.32 | 5.34 |  | 
NNC(=O)c1ccncc1 [ISONIAZID] |  | 0.3 (≈ 2.19 µM) |  |  |  |  |  | 
Cc1c(C(=O)NN2CCCCC2)nn(-c2ccc(Cl)cc2Cl)c1-c1ccc(Cl)cc1 [RIMONABANT] |  | 25 (≈ 53.9 µM) |  |  |  |  |  | 
